Source: ChEMBL document CHEMBL5724801, “EUbOPEN Chemogenomics Library - Multiplex” (2024)
Where “and” joins values, the source holds several entries; their conditions need not be identical. Equal entries are not always repeated.

System: Fibroblast
Assay: Multiplex assay against human fibroblast
Assay type: toxicity, cell-based
Procedure, shortened: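 At seeding, live cells were stained with Hoechst33342, BioTracker Green Microtubule Cytoskeleton Dye, MitoTracker Red and Annexin V Alexa Fluor 680. After compound addition they were imaged on a CQ1 microscope at 37°C and 5% CO2, and CellPathfinder machine-learning gating sorted them into Hoechst high-intensity objects or normal cells, with normal cells further split into healthy, pyknosed or fragmented nuclei and pyknosed cells into mitotic or apoptotic. Tubulin, mitochondrial-mass and membrane-permeability phenotypes are given as per cents of cells with healthy nuclei.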

[1] = 12 h, 1 µM, compound concentration 1 uM
[2] = 12 h, 10 µM, compound concentration 10 uM
[3] = 24 h, 1 µM, compound concentration 1 uM
[4] = 24 h, 10 µM, compound concentration 10 uM
[5] = 48 h, 1 µM, compound concentration 1 uM
[6] = 48 h, 10 µM, compound concentration 10 uM

## CC(/C=C1\SC(=S)N(CCCC(=O)Nc2ccc(C(=O)O)c(O)c2)C1=O)=C\c1ccccc1
[1]
  Population Apoptotic (%): 50% and 33%
  Population Fragmented Nuclei (%): 14% and 19%
  Population Healthy Nuclei (%): 71% and 60%
  Population Hoechst High Intensity Objects (%): 2% and 3%
  Population Membrane Permeable-Phenotype (%): 0% and 13%
  Population Mitochondria Different-Phenotype (%): 2% and 9%
  Population Mitotic Cells (%): 50% and 66%
  Population Normal (%): 97% and 96%
  Population Pyknosed Nuclei (%): 13% and 19%
  Population Tubulin-Different-Phenotype (%): 28% and 54%
  Total Cell Count: 206 and 157
[2]
  Population Apoptotic (%): 56% and 40%
  Population Fragmented Nuclei (%): 15% and 19%
  Population Healthy Nuclei (%): 70% and 48%
  Population Hoechst High Intensity Objects (%): 2% and 4%
  Population Membrane Permeable-Phenotype (%): 0% and 8%
  Population Mitochondria Different-Phenotype (%): 5%
  Population Mitotic Cells (%): 43% and 59%
  Population Normal (%): 97% and 95%
  Population Pyknosed Nuclei (%): 13% and 31%
  Population Tubulin-Different-Phenotype (%): 44% and 54%
  Total Cell Count: 123 and 122
[3]
  Population Apoptotic (%): 54% and 33%
  Population Fragmented Nuclei (%): 17%
  Population Healthy Nuclei (%): 72% and 63%
  Population Hoechst High Intensity Objects (%): 1% and 2%
  Population Membrane Permeable-Phenotype (%): 2% and 5%
  Population Mitochondria Different-Phenotype (%): 4% and 12%
  Population Mitotic Cells (%): 45% and 66%
  Population Normal (%): 98% and 97%
  Population Pyknosed Nuclei (%): 10% and 19%
  Population Tubulin-Different-Phenotype (%): 25% and 44%
  Total Cell Count: 208 and 144
[4]
  Population Apoptotic (%): 66% and 53%
  Population Fragmented Nuclei (%): 11% and 20%
  Population Healthy Nuclei (%): 81% and 53%
  Population Hoechst High Intensity Objects (%): 0% and 4%
  Population Membrane Permeable-Phenotype (%): 0% and 11%
  Population Mitochondria Different-Phenotype (%): 4%
  Population Mitotic Cells (%): 33% and 46%
  Population Normal (%): 99% and 95%
  Population Tubulin-Different-Phenotype (%): 25% and 70%
  Total Cell Count: 119 and 120
[5]
  Population Apoptotic (%): 78% and 45%
  Population Fragmented Nuclei (%): 24% and 29%
  Population Healthy Nuclei (%): 66% and 56%
  Population Hoechst High Intensity Objects (%): 3% and 1%
  Population Membrane Permeable-Phenotype (%): 1% and 7%
  Population Mitochondria Different-Phenotype (%): 2% and 6%
  Population Mitotic Cells (%): 21% and 54%
  Population Normal (%): 96% and 98%
  Population Pyknosed Nuclei (%): 9% and 14%
  Population Tubulin-Different-Phenotype (%): 31% and 44%
  Total Cell Count: 216 and 159
[6]
  Population Apoptotic (%): 46% and 59%
  Population Fragmented Nuclei (%): 18% and 34%
  Population Healthy Nuclei (%): 69% and 46%
  Population Hoechst High Intensity Objects (%): 0% and 3%
  Population Membrane Permeable-Phenotype (%): 0% and 5%
  Population Mitochondria Different-Phenotype (%): 1% and 5%
  Population Mitotic Cells (%): 53% and 40%
  Population Normal (%): 100% and 96%
  Population Pyknosed Nuclei (%): 12% and 19%
  Population Tubulin-Different-Phenotype (%): 33% and 58%
  Total Cell Count: 124 and 118

## CCCCCC(O)/C=C/[C@H]1C(=O)CC(O)C1C/C=C\CCCC(=O)O (some centres undefined)
[1]
  Population Apoptotic (%): 52% and 50%
  Population Fragmented Nuclei (%): 24% and 40%
  Population Healthy Nuclei (%): 65% and 41%
  Population Hoechst High Intensity Objects (%): 1% and 2%
  Population Membrane Permeable-Phenotype (%): 0% and 7%
  Population Mitotic Cells (%): 47% and 50%
  Population Normal (%): 98% and 97%
  Population Pyknosed Nuclei (%): 10% and 18%
  Population Tubulin-Different-Phenotype (%): 19% and 52%
  Total Cell Count: 172 and 169
[2]
  Population Apoptotic (%): 42% and 34%
  Population Fragmented Nuclei (%): 16% and 20%
  Population Healthy Nuclei (%): 69% and 56%
  Population Hoechst High Intensity Objects (%): 0% and 2%
  Population Membrane Permeable-Phenotype (%): 0% and 3%
  Population Mitochondria Different-Phenotype (%): 1% and 7%
  Population Mitotic Cells (%): 57% and 65%
  Population Normal (%): 99% and 97%
  Population Pyknosed Nuclei (%): 13% and 23%
  Population Tubulin-Different-Phenotype (%): 16% and 41%
  Total Cell Count: 139 and 101
[3]
  Population Apoptotic (%): 35% and 50%
  Population Fragmented Nuclei (%): 20% and 41%
  Population Healthy Nuclei (%): 70% and 50%
  Population Hoechst High Intensity Objects (%): 0% and 1%
  Population Membrane Permeable-Phenotype (%): 0% and 4%
  Population Mitochondria Different-Phenotype (%): 2% and 10%
  Population Mitotic Cells (%): 64% and 50%
  Population Normal (%): 99% and 98%
  Population Pyknosed Nuclei (%): 8%
  Population Tubulin-Different-Phenotype (%): 21% and 47%
  Total Cell Count: 169 and 184
[4]
  Population Apoptotic (%): 61% and 33%
  Population Fragmented Nuclei (%): 17% and 18%
  Population Healthy Nuclei (%): 72% and 59%
  Population Hoechst High Intensity Objects (%): 2% and 4%
  Population Membrane Permeable-Phenotype (%): 1% and 3%
  Population Mitochondria Different-Phenotype (%): 3% and 1%
  Population Mitotic Cells (%): 38% and 66%
  Population Normal (%): 97% and 95%
  Population Pyknosed Nuclei (%): 9% and 21%
  Population Tubulin-Different-Phenotype (%): 21% and 29%
  Total Cell Count: 138 and 101
[5]
  Population Apoptotic (%): 50% and 30%
  Population Fragmented Nuclei (%): 27% and 47%
  Population Healthy Nuclei (%): 66% and 46%
  Population Hoechst High Intensity Objects (%): 3% and 2%
  Population Membrane Permeable-Phenotype (%): 0% and 3%
  Population Mitochondria Different-Phenotype (%): 2% and 7%
  Population Mitotic Cells (%): 50% and 70%
  Population Normal (%): 96% and 97%
  Population Pyknosed Nuclei (%): 5%
  Population Tubulin-Different-Phenotype (%): 19% and 42%
  Total Cell Count: 175 and 186
[6]
  Population Apoptotic (%): 63% and 33%
  Population Fragmented Nuclei (%): 17% and 30%
  Population Healthy Nuclei (%): 74% and 61%
  Population Hoechst High Intensity Objects (%): 4% and 0%
  Population Membrane Permeable-Phenotype (%): 0% and 6%
  Population Mitochondria Different-Phenotype (%): 0% and 3%
  Population Mitotic Cells (%): 36% and 66%
  Population Normal (%): 95% and 99%
  Population Pyknosed Nuclei (%): 8%
  Total Cell Count: 141 and 104

## COc1cc2nc(N3CCN(C(=O)COc4c(OC)cccc4C(C)C)CC3)nc(N)c2cc1OC.Cl.Cl
[1]
  Population Apoptotic (%): 50% and 36%
  Population Fragmented Nuclei (%): 17% and 39%
  Population Healthy Nuclei (%): 51% and 42%
  Population Hoechst High Intensity Objects (%): 4% and 9%
  Population Membrane Permeable-Phenotype (%): 3% and 5%
  Population Mitochondria Different-Phenotype (%): 6% and 7%
  Population Mitotic Cells (%): 50% and 63%
  Population Normal (%): 95% and 90%
  Population Pyknosed Nuclei (%): 30% and 18%
  Population Tubulin-Different-Phenotype (%): 40% and 43%
  Total Cell Count: 123 and 182
[2]
  Population Apoptotic (%): 33% and 29%
  Population Fragmented Nuclei (%): 13% and 22%
  Population Healthy Nuclei (%): 47% and 46%
  Population Hoechst High Intensity Objects (%): 20% and 10%
  Population Membrane Permeable-Phenotype (%): 0% and 4%
  Population Mitochondria Different-Phenotype (%): 15% and 8%
  Population Mitotic Cells (%): 66% and 70%
  Population Normal (%): 79% and 89%
  Population Pyknosed Nuclei (%): 38% and 30%
  Population Tubulin-Different-Phenotype (%): 63% and 56%
  Total Cell Count: 346 and 283
[3]
  Population Apoptotic (%): 68% and 57%
  Population Fragmented Nuclei (%): 23% and 40%
  Population Healthy Nuclei (%): 58% and 42%
  Population Hoechst High Intensity Objects (%): 3% and 11%
  Population Membrane Permeable-Phenotype (%): 1% and 5%
  Population Mitochondria Different-Phenotype (%): 9% and 11%
  Population Mitotic Cells (%): 31% and 42%
  Population Normal (%): 96% and 88%
  Population Pyknosed Nuclei (%): 17%
  Population Tubulin-Different-Phenotype (%): 39% and 50%
  Total Cell Count: 128 and 180
[4]
  Population Apoptotic (%): 40% and 33%
  Population Fragmented Nuclei (%): 13% and 25%
  Population Healthy Nuclei (%): 45% and 40%
  Population Hoechst High Intensity Objects (%): 39% and 23%
  Population Membrane Permeable-Phenotype (%): 0% and 4%
  Population Mitotic Cells (%): 60% and 66%
  Population Normal (%): 60% and 76%
  Population Pyknosed Nuclei (%): 41% and 34%
  Population Tubulin-Different-Phenotype (%): 38% and 47%
  Total Cell Count: 344 and 273
[5]
  Population Apoptotic (%): 65% and 42%
  Population Fragmented Nuclei (%): 31% and 45%
  Population Healthy Nuclei (%): 51% and 43%
  Population Hoechst High Intensity Objects (%): 4% and 10%
  Population Membrane Permeable-Phenotype (%): 0% and 8%
  Population Mitochondria Different-Phenotype (%): 11% and 10%
  Population Mitotic Cells (%): 35% and 57%
  Population Normal (%): 96% and 89%
  Population Pyknosed Nuclei (%): 16% and 11%
  Population Tubulin-Different-Phenotype (%): 30% and 57%
  Total Cell Count: 125 and 193
[6]
  Population Apoptotic (%): 45% and 30%
  Population Fragmented Nuclei (%): 12% and 33%
  Population Healthy Nuclei (%): 45% and 33%
  Population Hoechst High Intensity Objects (%): 52% and 31%
  Population Membrane Permeable-Phenotype (%): 2% and 9%
  Population Mitochondria Different-Phenotype (%): 10% and 0%
  Population Mitotic Cells (%): 54% and 69%
  Population Normal (%): 47% and 68%
  Population Pyknosed Nuclei (%): 42% and 33%
  Population Tubulin-Different-Phenotype (%): 42% and 43%
  Total Cell Count: 358 and 311
